{"data": "Measurements of several laboratories", "Tumor necrosis factor receptor superfamily member 9": "Tumor necrosis factor receptor superfamily member 9 (Homo sapiens, UniProt Q07011)", "note": "Lines come from different studies, so protocols differ. pEC50, pIC50, pKd: −log10 of the molar value."}
{"SMILES": "CC(C)C[C@H](NC(=O)[C@H](Cc1ccccc1)NC(=O)[C@H](Cc1ccc(O)cc1)NC(=O)CNC(=O)[C@H](CCCNC(=N)N)NC(=O)[C@H](CO)NC(=O)[C@H](CCC(N)=O)NC(=O)[C@H](CO)NC(=O)[C@H](C)NC(=O)[C@H](Cc1ccccc1)NC(=O)[C@@H]1CCCN1C(=O)[C@H](CO)NC(=O)[C@H](CCC(N)=O)NC(=O)[C@H](Cc1ccccc1)NC(=O)[C@H](CCC(=O)O)NC(=O)[C@H](CCC(=O)O)NC(=O)[C@H](CC(=O)O)NC(=O)[C@@H](NC(=O)[C@H](CCCNC(=N)N)NC(=O)[C@@H](N)Cc1ccccc1)C(C)C)C(=O)N[C@@H](Cc1ccccc1)C(=O)N[C@@H](CCCNC(=N)N)C(=O)N1CCC[C@H]1C(=O)N[C@@H](CCCNC(=N)N)C(=O)N[C@@H](CC(N)=O)C(N)=O", "target": "Neuromedin-U receptor 2 (NMUR2, Homo sapiens, UniProt Q9GZQ4)", "effect on": "inositol phosphate", "mode": "agonist", "quantity": "pEC50", "result": 9.78}
{"SMILES": "CC#CC(=O)N1CC[C@@H](n2cc(-c3ccc(Oc4c(F)cccc4F)cc3)c3c(N)n[nH]c(=O)c32)C1", "target": "Tyrosine-protein kinase JAK3 (JAK3, Homo sapiens, UniProt P52333)", "effect on": "binding", "technique": "competition with immobilised ligand", "quantity": "pKd", "result": "< 5.52"}
{"SMILES": "CCCC[C@@H]1NC(=O)[C@H](Cc2ccc(O)cc2)NC(=O)[C@@H]2CCCN2C(=O)[C@H](CC(=O)O)NC(=O)[C@H](C)NC(=O)[C@H](Cc2ccccc2)NC(=O)[C@@H]2CSCCC(=O)N3CN(CN(C3)C(=O)CCSC[C@@H](C(=O)N[C@@H](C)C(N)=O)NC1=O)C(=O)CCSC[C@H](NC(C)=O)C(=O)N[C@@H](CC(C)(C)C)C(=O)N1CCC[C@H]1C(=O)N[C@@H](CCC(=O)O)C(=O)N[C@H](CCCCNC(=O)CCc1cn(CC(=O)N[C@H]3CSCCC(=O)N4CN5CN(C4)C(=O)CCSC[C@H](NC(=O)[C@@H](CC(=O)O)NC(=O)[C@H](Cc4cccc6ccccc46)NC(=O)[C@@H]4CCCN4C3=O)C(=O)N[C@@H](CCSC)C(=O)N[C@@H](CCCCNC(=N)N)C(=O)N[C@@H](CC(=O)O)C(=O)N[C@@H](Cc3c[nH]c4ccccc34)C(=O)N[C@@H](CO)C(=O)N[C@@H]([C@@H](C)O)C(=O)N3CCC[C@H]3C(=O)N3C[C@H](O)C[C@H]3C(=O)N[C@@H](Cc3c[nH]c4ccccc34)C(=O)N[C@H](C(N)=O)CSCCC5=O)nn1)C(=O)N1CCC[C@H]1C(=O)N[C@@H](Cc1ccc(O)cc1)C(=O)N2", "target": "Tumor necrosis factor receptor superfamily member 9", "effect on": "binding", "technique": "SPR", "quantity": "pKd", "result": 8.05}
{"SMILES": "c1cncc(-c2cccc(Nc3nccc(NC4CCCCC4)n3)c2)c1", "target": "Macrophage colony-stimulating factor 1 receptor (CSF1R, Homo sapiens, UniProt P07333)", "effect on": "binding", "technique": "competition with immobilised ligand", "quantity": "pKd", "result": 6.23}
{"SMILES": "Cc1cnc(-c2ccc(-c3ccc(NC(=O)Nc4c(F)cc(F)cc4F)cc3F)c3c2C(=O)NC3)[nH]1", "target": "Serine/threonine-protein kinase 4 (STK4, Homo sapiens, UniProt Q13043)", "effect on": "binding", "technique": "competition with immobilised ligand", "quantity": "pKd", "result": 8.89}
{"SMILES": "CCCC[C@@H]1NC(=O)[C@H](Cc2ccc(O)cc2)NC(=O)[C@@H]2CCCN2C(=O)[C@H](CC(=O)O)NC(=O)[C@H](C)NC(=O)[C@H](Cc2ccccc2)NC(=O)[C@@H]2CSCCC(=O)N3CN(CN(C3)C(=O)CCSC[C@@H](C(=O)N[C@@H](C)C(N)=O)NC1=O)C(=O)CCSC[C@H](NC(C)=O)C(=O)N[C@@H](CC(C)(C)C)C(=O)N1CCC[C@H]1C(=O)N[C@@H](CCCCNC(=O)CCc1cn(CC(=O)N[C@H]3CSCCC(=O)N4CN5CN(C4)C(=O)CCSC[C@H](NC(=O)[C@@H](CC(=O)O)NC(=O)[C@H](Cc4cccc6ccccc46)NC(=O)[C@@H]4CCCN4C3=O)C(=O)N[C@@H](CCSC)C(=O)N[C@@H](CCCCNC(=N)N)C(=O)N[C@@H](CC(=O)O)C(=O)N[C@@H](Cc3c[nH]c4ccccc34)C(=O)N[C@@H](CO)C(=O)N[C@@H]([C@@H](C)O)C(=O)N3CCC[C@H]3C(=O)N3C[C@H](O)C[C@H]3C(=O)N[C@@H](Cc3c[nH]c4ccccc34)C(=O)N[C@H](C(N)=O)CSCCC5=O)nn1)C(=O)N[C@H](C)C(=O)N1CCC[C@H]1C(=O)N[C@@H](Cc1ccc(O)cc1)C(=O)N2", "target": "Tumor necrosis factor receptor superfamily member 9", "effect on": "binding", "technique": "SPR", "quantity": "pKd", "result": 7.92}
{"SMILES": "Nc1nc2c(ncn2[C@@H]2O[C@H](COP(=O)(O)OP(=O)(O)OP(=O)(O)OC[C@H]3O[C@@H](n4cnc5c(=O)[nH]c(N)nc54)[C@H](O)[C@@H]3O)[C@@H](O)[C@H]2O)c(=O)[nH]1", "target": "Gem-associated protein 5 (Homo sapiens, UniProt Q8TEQ6)", "effect on": "binding", "technique": "ITC", "quantity": "pKd", "result": 3.85}
{"SMILES": "Cc1ccc(C)c(OCCCC(C)(C)C(=O)O)c1", "target": "Peroxisome proliferator-activated receptor alpha (PPARA, Homo sapiens, UniProt Q07869)", "effect on": "reporter gene", "mode": "agonist", "technique": "luciferase", "quantity": "pEC50", "result": 3.70}
{"SMILES": "CNC(=O)c1cc2c(Oc3ccc(NC(=O)C4(C(=O)Nc5ccc(F)cc5)CC4)cc3)ccnc2cc1OC", "target": "Hepatocyte growth factor receptor (MET, Homo sapiens, UniProt P08581, Y1230C)", "effect on": "enzyme activity", "mode": "inhibitor", "technique": "radiometric", "quantity": "pIC50", "result": 8.40}
